Results reported in ChEMBL document CHEMBL1143284, “Synthesis of riccardin C and its seven analogues. Part 1: The role of their phenolic hydroxy groups as LXRalpha agonists” (Bioorg Med Chem Lett, 2009).
Calls of active or inactive are those of the source. No cut-off for these calls is given here.

Columns and labels:
[1] = target: T1, Oxysterols receptor LXR-alpha (Homo sapiens) (UniProt Q13133); assay: Agonist activity at full length LXRalpha expressed in african green monkey COS1 cells co-transfected with RXRalpha assessed as increase in LXR-response element driven luciferase reporter gene transactivation at 10 to 30 uM after 24 hrs; details: COS-1
T1 sequence (whole entry): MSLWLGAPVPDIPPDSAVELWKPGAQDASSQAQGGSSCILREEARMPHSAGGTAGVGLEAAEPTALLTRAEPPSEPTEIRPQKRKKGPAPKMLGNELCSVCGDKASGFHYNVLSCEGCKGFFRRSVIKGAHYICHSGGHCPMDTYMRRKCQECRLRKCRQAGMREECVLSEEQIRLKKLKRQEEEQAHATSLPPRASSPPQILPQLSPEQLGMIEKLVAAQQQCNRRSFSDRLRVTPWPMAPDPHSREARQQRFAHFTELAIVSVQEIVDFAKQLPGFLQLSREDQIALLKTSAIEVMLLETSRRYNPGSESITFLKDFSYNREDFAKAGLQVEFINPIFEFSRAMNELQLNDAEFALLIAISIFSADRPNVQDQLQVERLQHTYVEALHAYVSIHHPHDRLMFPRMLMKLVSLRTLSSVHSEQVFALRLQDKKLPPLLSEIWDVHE

[2] = target: T2, Oxysterols receptor LXR-beta (Homo sapiens) (UniProt P55055); assay: Agonist activity at full length LXRbeta expressed in african green monkey COS1 cells co-transfected with RXRalpha assessed as increase in LXR-response element driven luciferase reporter gene transactivation at 10 to 30 uM after 24 hrs; details: COS-1
T2 sequence (whole entry): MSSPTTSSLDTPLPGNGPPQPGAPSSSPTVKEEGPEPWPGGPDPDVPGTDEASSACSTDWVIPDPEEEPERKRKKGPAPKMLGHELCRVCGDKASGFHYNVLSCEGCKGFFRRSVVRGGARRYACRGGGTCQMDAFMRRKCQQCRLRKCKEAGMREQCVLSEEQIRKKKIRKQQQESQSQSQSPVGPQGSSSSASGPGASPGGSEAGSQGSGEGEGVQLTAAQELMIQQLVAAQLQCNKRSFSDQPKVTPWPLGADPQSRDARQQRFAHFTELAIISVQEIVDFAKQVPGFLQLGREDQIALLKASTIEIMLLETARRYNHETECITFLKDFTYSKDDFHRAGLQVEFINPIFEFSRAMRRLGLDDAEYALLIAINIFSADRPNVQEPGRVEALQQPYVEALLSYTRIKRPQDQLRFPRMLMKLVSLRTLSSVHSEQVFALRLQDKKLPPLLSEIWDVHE

[3] = target: T2, Oxysterols receptor LXR-beta (Homo sapiens); assay: Activation of full length LXRbeta expressed in african green monkey COS7 cells co-transfected with RXRalpha assessed as increase in LXR-response element driven luciferase reporter gene transactivation after 24 hrs; type: cell-based; details: COS-7
Method in brief: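 Transient LXR/RXRα luciferase reporter assay in COS cells with β-galactosidase as internal control. Cells treated 24 h with test compounds at 10 or 30 μM, or TO901317 at 100 nM, in the presence of compactin to deplete endogenous LXR ligands. Luciferase activity in cell extracts normalized to β-galactosidase and expressed as fold induction over vehicle-treated cells.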

Compound | Activity [1] | Activity [2] | Activity [3]
COc1cc2ccc1-c1ccc(O)cc1CCc1ccc(cc1)Oc1cc(ccc1O)CC2 | inactive | inactive | –
Oc1ccc2c(c1)CCc1ccc(cc1)Oc1cc(ccc1O)CCc1ccc-2c(O)c1 | – | – | inactive
COc1ccc2cc1Oc1ccc(cc1)CCc1cc(O)ccc1-c1ccc(cc1O)CC2 | inactive | inactive | –
COc1ccc2c(c1)CCc1ccc(cc1)Oc1cc(ccc1O)CCc1ccc-2c(O)c1 | inactive | inactive | –

Results, then the compound that gave them:

Activity [1] | Activity [2] | Activity [3] | Compound
inactive | inactive | – | COc1ccc2c(c1)CCc1ccc(cc1)Oc1cc(ccc1OC)CCc1ccc-2c(OC)c1
inactive | inactive | – | COc1ccc2cc1Oc1ccc(cc1)CCc1cc(O)ccc1-c1ccc(cc1OC)CC2
inactive | inactive | – | COc1ccc2c(c1)CCc1ccc(cc1)Oc1cc(ccc1O)CCc1ccc-2c(OC)c1
inactive | inactive | – | COc1ccc2c(c1)CCc1ccc(cc1)Oc1cc(ccc1OC)CCc1ccc-2c(O)c1
